Assay results from ChEMBL document CHEMBL5038578, “Design, Synthesis, and Biological Evaluation of Peptidomimetic Aldehydes as Broad-Spectrum Inhibitors against Enterovirus and SARS-CoV-2” (J Med Chem, 2022).

What was measured:
[1] = Inhibition of Human enterovirus 71 3C-like protease expressed in Escherichia coli BL21 (DE3) cells using Dacyl-KTSAVLQSGFRKMEEdans as fluorogenic substrate incubated for 10 mins by FRET assay; set-up: species or system Enterovirus A71
In short: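 EV71 3Cpro expressed with N-terminal His-SUMO2 tag, tag cut by SENP2, then purified on Ni-NTA, Q-Sepharose and Superdex200. Enzyme at 5 μM final, preincubated 10 min with serial compound dilutions in 25 mM Tris pH 8.0, 150 mM NaCl, 10% glycerol. Fluorescence read at ex 340/em 490 nm. IC50 (mean ± SD, ≥3 experiments) by nonlinear regression.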

[2] = tested on: Enterovirus A71; assay: Antiviral activity against Human enterovirus 71 BrCr infected in human RD cells assessed as reduction in virus-induced cytopathic effect incubated for 4 days by MTS/PMS assay; type: functional, organism-based; details: Enterovirus A, 96 h
In short: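 RD cells (2.5 × 10^4/well) adhered overnight, then infected with EV71 BrCr and given serial compound dilutions. Incubated 4 days, until full CPE in virus controls. Viability by MTS/PMS, absorbance at 498 nm after 1–2 h at 37 °C. Normalised to infected and uninfected untreated controls; EC50 by curve fitting.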

[3] = Cytotoxicity against human RD cells assessed as reduction in cell viability measured after 4 days by MTS/PMS assay; type: toxicity, cell-based; details: time 4 day
[4] = tested on: rhinovirus A2; assay: Antiviral activity against wild type Rhinovirus-A02 infected in HeLa cells assessed as reduction in virus-induced cytopathic effect incubated for 3 days by MTS/PMS assay; type: functional, cell-based; details: Rhinovirus A, 72 h
[5] = tested on: rhinovirus B14; assay: Antiviral activity against wild type Human rhinovirus B14 infected in HeLa cells assessed as reduction in virus-induced cytopathic effect incubated for 3 days by MTS/PMS assay; type: functional, organism-based; details: Rhinovirus B, 72 h
[6] = tested on: enterovirus D68; assay: Antiviral activity against Human enterovirus 68 infected in HeLa cells assessed as reduction in virus-induced cytopathic effect incubated for 4 days by MTS/PMS assay; type: functional, organism-based; details: Enterovirus D, 96 h
[7] = tested on: Coxsackievirus A21; assay: Antiviral activity against Human coxsackievirus A21 infected in HeLa cells assessed as reduction in virus-induced cytopathic effect incubated for 3 days by MTS/PMS assay; type: functional, organism-based; details: Enterovirus C, 72 h
[8] = tested on: Coxsackievirus B3; assay: Antiviral activity against Human coxsackievirus B3 infected in Vero cells assessed as reduction in plaque formation treated 2 hrs post viral infection and measured 3 to 4 days post-infection by Giemsa staining based plaque reduction assay; type: functional, organism-based; details: Enterovirus B
[9] = Inhibition of SARS-CoV2 3C-like protease expressed in Escherichia coli BL21 (DE3) cells using Mca-AVLQSGFR-Lys(Dnp)-Lys-NH2 as fluorogenic substrate incubated for 10 mins by FRET assay; set-up: species or system Severe acute respiratory syndrome coronavirus 2
[10] = tested on: SARS-CoV-2; assay: Antiviral activity against SARS Cov-2 infected in Vero E6 cells assessed as reduction in viral RNA replication measured 24 hrs post infection by qRT-PCR analysis; type: functional, organism-based; details: Severe acute respiratory syndrome coronavirus 2, Vero C1008, 24 h
[11] = Cytotoxicity against African green monkey Vero E6 cells assessed as reduction in cell viability incubated for 24 hrs by CCK8 assay; type: toxicity, cell-based, Vero C1008; details: chlorocebus sabaeus
In short: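 Vero E6 cells (2 × 10^4/well) exposed to graded compound concentrations for 24 h. Relative surviving cell number measured by CCK-8.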

Structure (SMILES)	IC50 [1] [nM]	EC50 [2] [nM]	CC50 at 96 h [3] [µM]	EC50 [4] [nM]	EC50 [5] [nM]	EC50 [6] [nM]	EC50 [7] [nM]	EC50 [8] [µM]	IC50 [9] [nM]	EC50 [10] [nM]	CC50 at 24 h [11] [µM]
CCOC(=O)/C=C/[C@H](C[C@@H]1CCNC1=O)NC(=O)[C@H](Cc1ccc(F)cc1)NC(=O)[C@@H](NC(=O)c1cc(C)on1)C(C)C	1890	11	> 100								
O=C[C@H](C[C@@H]1CCNC1=O)NC(=O)[C@H](Cc1ccccc1)NC(=O)/C=C/c1ccccc1	4570	100	> 100	6600	1190	80	1730	15.9			
Cc1cc(C(=O)N[C@@H](Cc2ccccc2)C(=O)N[C@H](C=O)C[C@@H]2CCNC2=O)no1	2090	320	> 100								
O=C[C@H](C[C@@H]1CCNC1=O)NC(=O)[C@H](Cc1ccccc1)NC(=O)c1cccc2c1OCCO2	3010	770	> 100						97	8210	> 1000
O=C[C@H](C[C@@H]1CCNC1=O)NC(=O)[C@H](Cc1ccccc1)NC(=O)c1cn2cc(Br)ccc2n1	1620	360	> 100								
O=C[C@H](C[C@@H]1CCNC1=O)NC(=O)[C@H](Cc1ccccc1)NC(=O)c1cncc(F)c1	2020	470	> 100								
O=C[C@H](C[C@@H]1CCNC1=O)NC(=O)[C@H](Cc1ccccc1)NC(=O)c1ccc2c(c1)OCCO2	2210	300	> 100								
O=C[C@H](C[C@@H]1CCNC1=O)NC(=O)[C@H](Cc1ccccc1)NC(=O)C1=Cc2cc(Cl)ccc2OC1	4340	70	16.4						120	250	299
Cc1nc2ccccc2nc1C(=O)N[C@@H](Cc1ccccc1)C(=O)N[C@H](C=O)C[C@@H]1CCNC1=O	3040	370	> 100						65	440	603
COC(=O)/C=C/[C@H](C[C@@H]1CCNC1=O)NC(=O)[C@H](Cc1ccccc1)NC(=O)/C=C/c1ccccc1	1730	1210	> 100	1680	1650	100	3620	77.7			
O=C[C@H](C[C@@H]1CCNC1=O)NC(=O)[C@H](Cc1ccccc1)NC(=O)c1ccc2[nH]ccc2c1	3830	690	> 100								
O=C(/C=C/c1ccccc1)N[C@@H](Cc1ccccc1)C(=O)N[C@H](/C=C/C(=O)OCc1ccccc1)C[C@@H]1CCNC1=O	2060	3100	> 100								
O=C[C@H](C[C@@H]1CCNC1=O)NC(=O)[C@H](Cc1ccccc1)NC(=O)c1ccc2ccccc2n1	13000	120	> 100						140	430	627
O=C[C@H](C[C@@H]1CCNC1=O)NC(=O)[C@H](Cc1ccccc1)NC(=O)c1ccc2c(c1)OCO2	1470	220	> 100						78	1350	> 1000
CC(C)[C@H](NC(=O)c1cc2ccccc2o1)C(=O)N[C@@H](Cc1ccccc1)C(=O)N[C@H](C=O)C[C@@H]1CCNC1=O	2430	96	> 100						67	5620	> 1000
O=C[C@H](C[C@@H]1CCNC1=O)NC(=O)[C@H](Cc1ccccc1)NC(=O)c1ccc2ccc(Br)cc2n1	3220	94	46.2						240	350	823
O=C[C@H](C[C@@H]1CCNC1=O)NC(=O)[C@H](Cc1ccccc1)NC(=O)c1ccc2occc2c1	2370	290	> 100						59	760	> 1000
O=C[C@H](C[C@@H]1CCNC1=O)NC(=O)[C@H](Cc1ccccc1)NC(=O)c1cc2ccccc2o1	2440	93	> 100						80	490	> 1000
CC(C)[C@H](NC(=O)c1cc2ccccc2[nH]1)C(=O)N[C@@H](Cc1ccccc1)C(=O)N[C@H](C=O)C[C@@H]1CCNC1=O	4160	120	72.5	1020	980	260	510	9.15	68	4220	> 1000
Cc1cc(C(=O)N[C@H](C(=O)N[C@@H](Cc2ccccc2)C(=O)N[C@H](C=O)C[C@@H]2CCNC2=O)C(C)C)no1	6730	90	> 100						67	> 2000	> 1000
O=C[C@H](C[C@@H]1CCNC1=O)NC(=O)[C@H](Cc1ccccc1)NC(=O)c1cnc2ccccc2n1	3600	140	> 100								
CC(C)[C@H](NC(=O)c1ccc2c(c1)OCCO2)C(=O)N[C@@H](Cc1ccccc1)C(=O)N[C@H](C=O)C[C@@H]1CCNC1=O	4040	440	> 100								
